Laboratory results: publication PMC12120100 (Scientific Reports, 2025)

Columns and labels:
Experiment in all cases: Alkaline comet assay
Assay type in all cases: cell-based, human
HT-29 cells = details: HT-29, 20 µM (positive control), 24 h, ± SEM
In short: (§1)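 Alkaline comet assay. Cells seeded in 6-well plates at 150 000 (HT-29), 250 000 (PC3) or 600 000 (PBLs) per 2 mL and left 24 h, then exposed 24 h (37 °C, 5% CO2) to test compound at 0.5, 1 and 2 µM. Controls: untreated and 20 µM bleomycin. Cells pelleted at 1400 rpm, 10 min, 4 °C. Slides stained with DAPI (1 µg/ml); about 100 cells/slide scored. Output: mean % tail DNA ± SEM; ANOVA with Dunnett's test.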

PBLs = details: 20 µM (positive control), 24 h, ± SEM
In short: as §1

PC-3 cells = details: PC-3, 20 µM (positive control), 24 h, ± SEM
In short: as §1

bleomycin
DNA damage (mean tail DNA %) (HT-29 cells): 33.58 ± 3.62%
DNA damage (mean tail DNA %) (PBLs): 41.33 ± 1.95%
DNA damage (mean tail DNA %) (PC-3 cells): 44.99 ± 2.37%
